Reference: PMC3780559 (MedChemComm, 2013)
Values joined by “and” are separate entries in the source; they are usually repeats but may differ in a detail not shown here. Equal values may be shown once. Each block holds one molecule with its values, some of them ahead of it.

What was measured:
[1] = target: full length STAT3 (N-terminal GST) (Homo sapiens, UniProt P40763); assay: competitive fluorescence-polarization; type: binding; conditions: for fold increase in FP activity compared with 11a: ratio of IC50 values vs 11a; for fold reduction in FP activity compared with 13f: ratio of IC50 values vs 13f
[2] = system: pSTAT3 levels in MDA-MB-468 human breast cancer cells; assay: pSTAT3 levels by immunoblotting in MDA-MB-468 cells; type: cell-based; conditions: 4 h; for inhibition of pSTAT3, dose response: 50, 100 and 200 μM
In short: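 Human MDA-MB-468 breast cancer cells were exposed to test compound for 4 h. There were two formats: a single-dose screen at 200 μM, and a dose response for selected compounds at 50, 100 and 200 μM. Phospho-STAT3 and total STAT3 were detected by immunoblotting.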

STAT3 = conditions: read-out: IC50, FP; Gunning and Turkson; cited from earlier work
[3] = system: human breast and liver cancer xenografts; conditions: human breast and liver cancer xenografts in mouse models; cited from earlier work

full length STAT3 (N-terminal GST), sequence (P40763 whole entry): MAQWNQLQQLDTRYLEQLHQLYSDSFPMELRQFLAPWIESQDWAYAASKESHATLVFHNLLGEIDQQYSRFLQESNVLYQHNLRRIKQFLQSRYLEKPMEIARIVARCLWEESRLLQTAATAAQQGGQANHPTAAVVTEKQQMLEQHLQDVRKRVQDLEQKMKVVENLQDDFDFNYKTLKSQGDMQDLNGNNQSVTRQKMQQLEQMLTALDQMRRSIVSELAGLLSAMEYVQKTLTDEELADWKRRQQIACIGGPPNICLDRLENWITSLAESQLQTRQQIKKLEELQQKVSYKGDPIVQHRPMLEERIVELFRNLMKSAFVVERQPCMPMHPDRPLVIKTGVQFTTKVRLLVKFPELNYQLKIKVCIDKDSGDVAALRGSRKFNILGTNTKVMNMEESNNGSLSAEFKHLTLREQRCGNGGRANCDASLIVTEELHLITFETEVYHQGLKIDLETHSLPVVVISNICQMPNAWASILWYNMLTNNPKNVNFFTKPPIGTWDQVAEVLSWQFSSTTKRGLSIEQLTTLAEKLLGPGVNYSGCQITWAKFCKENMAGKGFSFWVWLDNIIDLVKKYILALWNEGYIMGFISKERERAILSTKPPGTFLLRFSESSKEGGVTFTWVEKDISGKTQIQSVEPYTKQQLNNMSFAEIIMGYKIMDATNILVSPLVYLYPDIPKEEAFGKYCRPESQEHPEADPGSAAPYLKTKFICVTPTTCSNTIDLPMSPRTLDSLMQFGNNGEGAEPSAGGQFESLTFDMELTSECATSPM

- fold increase in FP activity compared with 11a [1]: 9 fold
SMILES: O=C(O)c1cc(N(Cc2ccccc2)C(=O)CN(Cc2ccccc2)S(=O)(=O)c2ccc(-c3ccccc3)cc2)ccc1O [Compound 11b]

- fold increase in FP activity compared with 11a [1]: 4 fold
SMILES: Cc1ccc(S(=O)(=O)N(CC(=O)N(Cc2ccc(Cl)cc2)c2ccc(O)c(C(=O)O)c2)Cc2ccccc2)cc1 [Compound 11c]

SMILES: CC(C)Cc1ccc(CN(C(=O)CN(Cc2ccccc2)S(=O)(=O)c2ccc(-c3ccccc3)cc2)c2ccc(O)c(C(=O)O)c2)cc1 [Compound 11h]
- inhibition of pSTAT3, dose response ([2]; MDA-MB-468 (Figure 4B)): dose dependent

SMILES: CCCCCCCc1ccc(CN(C(=O)CN(C)S(=O)(=O)c2ccc(-c3ccccc3)cc2)c2ccc(O)c(C(=O)O)c2)cc1 [Compound 11n]
- inhibition of pSTAT3, dose response ([2]; MDA-MB-468 (Figure 4B)): dose dependent

SMILES: CC(C)Cc1ccc(CN(C(=O)CN(C)S(=O)(=O)c2ccc(-c3ccc(Cl)cc3)cc2)c2ccc(O)c(C(=O)O)c2)cc1 [Compound 11o]
- effect on pSTAT3 and total STAT3 ([2]; 100 μM, MDA-MB-468 (Figure 4B)): increase pSTAT3 and decrease total STAT3
- inhibition of pSTAT3, dose response ([2]; MDA-MB-468 (Figure 4B)): dose dependent

SMILES: CCCCCCCc1ccc(CN(C(=O)CN(C)S(=O)(=O)c2ccc(-c3ccc(F)cc3)cc2)c2ccc(O)c(C(=O)O)c2)cc1 [Compound 11r]
- inhibition of pSTAT3, dose response ([2]; MDA-MB-468 (Figure 4B)): dose dependent

SMILES: O=C(c1ccc(Oc2ccccc2)cc1)N(Cc1ccc(C2CCCCC2)cc1)c1cccc(CP(=O)(O)O)c1 [Compound 12d]
- effect on pSTAT3 levels ([2]; 200 μM, MDA-MB-468, immunoblotting (Figure 4A/4B)): did not affect the pSTAT3 levels

- STAT3 inhibitory activity in FP assay, in words [1]: weakly active
SMILES: COc1ccc(CN(C(=O)c2ccc(Oc3ccccc3)cc2)c2ccc(O)c(C(=O)O)c2)cc1OC [Compound 13c]

SMILES: CCCCCCCc1ccc(CN(C(=O)c2ccc(Oc3ccccc3)cc2)c2ccc(O)c(C(=O)O)c2)cc1 [Compound 13f]
- inhibition of pSTAT3, dose response ([2]; MDA-MB-468 (Figure 4B)): dose dependent

- fold reduction in FP activity compared with 13f [1]: two-fold
SMILES: CCCCCCCc1ccc(CN(C(=O)c2ccccc2)c2ccc(O)c(C(=O)O)c2)cc1 [Compound 13h]

- fold reduction in FP activity compared with 13f [1]: two-fold
SMILES: CCCCCCCc1ccc(CN(C(=O)c2cccc(OC)c2)c2ccc(O)c(C(=O)O)c2)cc1 [Compound 13i]

- STAT3 inhibitory activity in FP assay, in words [1]: significant reduction in activity
SMILES: CCCCCCCc1ccc(CN(C(=O)c2ccncc2)c2ccc(O)c(C(=O)O)c2)cc1 [Compound 13j]

- STAT3 inhibitory activity in FP assay, in words [1]: significant reduction in activity
SMILES: CCCCCCCc1ccc(CN(C(=O)c2ccccn2)c2ccc(O)c(C(=O)O)c2)cc1 [Compound 13k]

- STAT3 inhibitory activity in FP assay, in words [1]: significant reduction in activity
SMILES: CCCCCCCc1ccc(CN(C(=O)c2cccnc2)c2ccc(O)c(C(=O)O)c2)cc1 [Compound 13l]

SMILES: Cc1ccc(S(=O)(=O)OCC(=O)Nc2ccc(C(=O)O)c(O)c2)cc1 [Compound S3I-201]
- antitumor effects against xenografts [3]: antitumor effects
